Converted amounts (≈) assume the structure as drawn.
Legend:
Escherichia coli [1] = assay: Antibacterial activity against […] Escherichia coli DC2; format: functional
Method in brief: (§1)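 Agar dilution MIC: Mueller Hinton agar plates containing 17 serial dilutions of sample (final 25 to 0.002 μg/mL), meropenem and imipenem as standards. Strains grown 18 h at 37 °C in Fleisch extract broth (10% horse serum for some strains), spotted onto plates by automatic inoculator; MIC read after 18 h incubation.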

[2] = Cytotoxicity against human SK-OV-3 cell line; format: cell-based; settings: SK-OV-3 cells, read-out: ED50 (the source's name)
Streptococcus pyogenes [3] = assay: Antibacterial activity against methicillin-resistant Streptococcus pyogenes 308A; format: functional; method in brief: as §1
[4] = Cytotoxicity against human SK-MEL-2 cell line; format: cell-based; settings: SK-MEL-2 cells, read-out: ED50 (the source's name)
Staphylococcus aureus [5] = assay: Antibacterial activity against methicillin-resistant Staphylococcus aureus SG511; format: functional; method in brief: as §1
Enterococcus faecium = assay: Antibacterial activity against […] Streptococcus faecium MD8b; format: functional; method in brief: as §1
Staphylococcus aureus [6] = assay: Antibacterial activity against methicillin-resistant Staphylococcus aureus 285; format: functional; method in brief: as §1
[7] = Cytotoxicity against human A549 cell line; format: cell-based; settings: A549 cells, read-out: ED50 (the source's name)
Pseudomonas aeruginosa [8] = assay: Antibacterial activity against […] Pseudomonas aeruginosa 9027; format: functional; method in brief: as §1
Escherichia coli [9] = assay: Antibacterial activity against […] Escherichia coli 078; format: functional; method in brief: as §1
Escherichia coli [10] = assay: Antibacterial activity against […] Escherichia coli TEM; format: functional; method in brief: as §1
Staphylococcus aureus [11] = assay: Antibacterial activity against methicillin-resistant Staphylococcus aureus 503; format: functional; method in brief: as §1
Pseudomonas aeruginosa [12] = assay: Antibacterial activity against […] Pseudomonas aeruginosa 1771M; format: functional; method in brief: as §1
Klebsiella oxytoca = assay: Antibacterial activity against […] Klebsiella oxytoca 1082E; format: functional; method in brief: as §1
Streptococcus pyogenes [13] = assay: Antibacterial activity against methicillin-resistant Streptococcus pyogenes 77A; format: functional; method in brief: as §1
Escherichia coli [14] = assay: Antibacterial activity against […] Escherichia coli DC0; format: functional; method in brief: as §1
Pseudomonas aeruginosa [15] = assay: Antibacterial activity against […] Pseudomonas aeruginosa 1592E; format: functional; method in brief: as §1
Enterobacter cloacae [16] = assay: Antibacterial activity against […] Enterobacter cloacae P99; format: functional; method in brief: as §1
Pseudomonas aeruginosa [17] = assay: Antibacterial activity against […] Pseudomonas aeruginosa 1771; format: functional; method in brief: as §1
Escherichia coli [18] = assay: Antibacterial activity against […] Escherichia coli 1507E; format: functional; method in brief: as §1
Klebsiella aerogenes = assay: Antibacterial activity against […] Klebsiella aerogenes 1522E; format: functional; method in brief: as §1
[19] = Cytotoxicity against human XF498 cell line; format: cell-based; settings: XF498 cells, read-out: ED50 (the source's name)
[20] = Cytotoxicity against human HCT15 cell line; format: cell-based; settings: HCT-15 cells, read-out: ED50 (the source's name)
Salmonella typhimurium = assay: Antibacterial activity against […] Salmonella Typhimurium; format: functional, Salmonella enterica subsp. enterica serovar Typhimurium; settings: Salmonella enterica; method in brief: as §1
Enterobacter cloacae [21] = assay: Antibacterial activity against […] Enterobacter cloacae 1321E; format: functional; method in brief: as §1

SMILES	MIC (Escherichia coli [1])	CC50 [2]	MIC (Streptococcus pyogenes [3])	CC50 [4]	MIC (Staphylococcus aureus [5])	MIC (Staphylococcus aureus [6])	CC50 [7]	MIC (Staphylococcus aureus [11])	MIC (Pseudomonas aeruginosa [12])	MIC (Klebsiella oxytoca)	MIC (Streptococcus pyogenes [13])	MIC (Pseudomonas aeruginosa [15])	MIC (Pseudomonas aeruginosa [17])	CC50 [19]	CC50 [20]	further results
O=C1NC[C@@H](c2c[nH]c3cc(Br)ccc23)N=C1c1c[nH]c2ccccc12 [(R)-6'-DEBROMOHAMACANTHIN B]	25 µg/mL (≈ 61.4 µM)	8.5 µg/mL (≈ 20.9 µM)	6.3 µg/mL (≈ 15.5 µM)	7.6 µg/mL (≈ 18.7 µM)	12.5 µg/mL (≈ 30.7 µM)	12.5 µg/mL (≈ 30.7 µM)	3.71 µg/mL (≈ 9.11 µM)	12.5 µg/mL (≈ 30.7 µM)	25 µg/mL (≈ 61.4 µM)	25 µg/mL (≈ 61.4 µM)	12.5 µg/mL (≈ 30.7 µM)	> 25 µg/mL	25 µg/mL (≈ 61.4 µM)	8.3 µg/mL (≈ 20.4 µM)	4.2 µg/mL (≈ 10.3 µM)	MIC (Enterococcus faecium): > 25 µg/mL; MIC (Pseudomonas aeruginosa [8]): > 25 µg/mL; MIC (Escherichia coli [9]): > 25 µg/mL; MIC (Escherichia coli [10]): > 25 µg/mL; MIC (Escherichia coli [14]): > 25 µg/mL; MIC (Enterobacter cloacae [16]): > 25 µg/mL; MIC (Escherichia coli [18]): > 25 µg/mL; MIC (Klebsiella aerogenes): > 25 µg/mL; MIC (Salmonella typhimurium): > 25 µg/mL; MIC (Enterobacter cloacae [21]): > 25 µg/mL
COc1cccc2c1C(=O)c1c(O)c3c(c(O)c1C2=O)C[C@@](O)(C(=O)CO)C[C@@H]3O[C@H]1C[C@H](N)[C@H](O)[C@H](C)O1 [DOXORUBICIN]	–	0.03 µg/mL (≈ 0.0552 µM)	–	0.01 µg/mL (≈ 0.0184 µM)	–	–	0.01 µg/mL (≈ 0.0184 µM)	–	–	–	–	–	–	0.01 µg/mL (≈ 0.0184 µM)	0.02 µg/mL (≈ 0.0368 µM)	–
O=C1N[C@@H](c2c[nH]c3cc(Br)ccc23)CN=C1c1c[nH]c2cc(Br)ccc12 [HAMACANTHIN A]	–	5.24 µg/mL (≈ 10.8 µM)	–	5.44 µg/mL (≈ 11.2 µM)	–	–	4.49 µg/mL (≈ 9.24 µM)	–	–	–	–	–	–	5.6 µg/mL (≈ 11.5 µM)	4.66 µg/mL (≈ 9.59 µM)	–
O=C1NC[C@H](c2c[nH]c3cc(Br)ccc23)N=C1c1c[nH]c2cc(Br)ccc12 [HAMACANTHIN B]	–	2.61 µg/mL (≈ 5.37 µM)	–	1.59 µg/mL (≈ 3.27 µM)	–	–	2.14 µg/mL (≈ 4.4 µM)	–	–	–	–	–	–	2.93 µg/mL (≈ 6.03 µM)	1.52 µg/mL (≈ 3.13 µM)	–
C[C@@H](O)[C@H]1C(=O)N2C(C(=O)O)=C(S[C@@H]3CN[C@H](C(=O)N(C)C)C3)[C@H](C)[C@H]12 [MEROPENEM]	0.013 µg/mL (≈ 0.0339 µM)	–	0.004 µg/mL (≈ 0.0104 µM)	–	0.049 µg/mL (≈ 0.128 µM)	0.098 µg/mL (≈ 0.256 µM)	–	0.049 µg/mL (≈ 0.128 µM)	0.049 µg/mL (≈ 0.128 µM)	0.049 µg/mL (≈ 0.128 µM)	0.004 µg/mL (≈ 0.0104 µM)	0.098 µg/mL (≈ 0.256 µM)	0.391 µg/mL (≈ 1.02 µM)	–	–	–
O=C(C1=NC(c2c[nH]c3cc(Br)ccc23)CN1)c1c[nH]c2ccccc12 (stereo not given) [SPONGOTINE A]	–	3.71 µg/mL (≈ 9.11 µM)	–	5.04 µg/mL (≈ 12.4 µM)	–	–	6.82 µg/mL (≈ 16.7 µM)	–	–	–	–	–	–	7.22 µg/mL (≈ 17.7 µM)	9.8 µg/mL (≈ 24.1 µM)	–
O=C(C1=NC(c2c[nH]c3ccccc23)CN1)c1c[nH]c2cc(Br)ccc12 (stereo not given) [SPONGOTINE B]	25 µg/mL (≈ 61.4 µM)	> 30 µg/mL	25 µg/mL (≈ 61.4 µM)	> 30 µg/mL	25 µg/mL (≈ 61.4 µM)	25 µg/mL (≈ 61.4 µM)	> 30 µg/mL	25 µg/mL (≈ 61.4 µM)	25 µg/mL (≈ 61.4 µM)	25 µg/mL (≈ 61.4 µM)	25 µg/mL (≈ 61.4 µM)	> 25 µg/mL	> 25 µg/mL	> 30 µg/mL	> 30 µg/mL	MIC (Enterococcus faecium): > 25 µg/mL; MIC (Pseudomonas aeruginosa [8]): > 25 µg/mL; MIC (Escherichia coli [9]): > 25 µg/mL; MIC (Escherichia coli [10]): > 25 µg/mL; MIC (Escherichia coli [14]): > 25 µg/mL; MIC (Enterobacter cloacae [16]): > 25 µg/mL; MIC (Escherichia coli [18]): > 25 µg/mL; MIC (Klebsiella aerogenes): > 25 µg/mL; MIC (Salmonella typhimurium): > 25 µg/mL; MIC (Enterobacter cloacae [21]): > 25 µg/mL
O=C(C1=NC(c2c[nH]c3cc(Br)ccc23)CN1)c1c[nH]c2cc(Br)ccc12 (stereo not given) [SPONGOTINE C]	–	4.81 µg/mL (≈ 9.89 µM)	–	4.82 µg/mL (≈ 9.91 µM)	–	–	5.22 µg/mL (≈ 10.7 µM)	–	–	–	–	–	–	5.16 µg/mL (≈ 10.6 µM)	4.88 µg/mL (≈ 10 µM)	–
